# Only some compounds are listed: those with a hit (about 1.2% of all), similar ones and a draw of the others.
# Diaph act CS – activates diaphorase or chemically reduces, flagging diaphorase assay artifacts. activation factor at 20 µM. AID 1229. Diaphorase/resazurin coupled assay, resorufin fluorescence, 16 min; active compounds read high; 1 = vehicle wells, 0 = NADH-free wells. hit rate 0.005% among 190,000;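 active = diaphorase activity raised at least twofold by the compound at 20 µM; inactive = activation factor below 2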
#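 Material: purified diaphorase enzyme from Clostridium kluyveri / Medium: HEPES pH 7.4 buffer with MgCl2 and Tween 20 / Schedule: enzyme reaction of 16 min at room temperature / Measured by: resorufin fluorescence, excitation 544 nm, emission 590 nm / Evaluation: rise in resorufin formation, marking diaphorase activation or chemical reduction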
# HKDC1 inh – inhibitors of human hexokinase HKDC1; Q2TB90; recombinant HKDC1, G6PDH/diaphorase resazurin coupled fluorescence; inhibition, % at 20 µM; hit rate 0.16% among 340,000; AID 493160;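 active = inhibition above about 35% when tested at 20 µM, limit read from the data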
# Target sequence (Q2TB90 whole entry, looked up): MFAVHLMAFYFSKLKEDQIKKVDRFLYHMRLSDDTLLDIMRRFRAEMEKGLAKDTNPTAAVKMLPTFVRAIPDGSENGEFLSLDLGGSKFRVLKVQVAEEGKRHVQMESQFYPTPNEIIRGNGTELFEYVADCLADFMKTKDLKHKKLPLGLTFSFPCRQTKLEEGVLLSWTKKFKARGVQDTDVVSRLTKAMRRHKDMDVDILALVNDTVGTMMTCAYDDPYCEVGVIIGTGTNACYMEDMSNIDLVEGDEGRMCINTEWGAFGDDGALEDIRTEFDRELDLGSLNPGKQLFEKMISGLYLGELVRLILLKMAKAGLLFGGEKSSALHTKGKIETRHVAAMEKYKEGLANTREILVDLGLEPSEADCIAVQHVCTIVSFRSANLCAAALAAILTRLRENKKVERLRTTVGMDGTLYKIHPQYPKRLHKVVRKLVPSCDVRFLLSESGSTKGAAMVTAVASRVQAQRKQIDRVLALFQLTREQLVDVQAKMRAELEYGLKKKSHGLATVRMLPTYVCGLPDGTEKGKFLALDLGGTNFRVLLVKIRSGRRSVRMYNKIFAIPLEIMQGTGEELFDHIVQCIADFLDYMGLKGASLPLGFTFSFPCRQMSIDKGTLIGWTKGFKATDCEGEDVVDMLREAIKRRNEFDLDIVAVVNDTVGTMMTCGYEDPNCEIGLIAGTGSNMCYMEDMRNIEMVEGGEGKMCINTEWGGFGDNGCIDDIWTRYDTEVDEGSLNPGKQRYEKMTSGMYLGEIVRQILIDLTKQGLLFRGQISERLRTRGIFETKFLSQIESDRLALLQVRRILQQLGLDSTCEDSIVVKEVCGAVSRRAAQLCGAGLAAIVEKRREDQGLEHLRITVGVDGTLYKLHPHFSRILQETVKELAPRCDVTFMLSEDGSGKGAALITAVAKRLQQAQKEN
#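 System: Recombinant HKDC1 hexokinase | Amount: HKDC1 at 5 µg/mL | Reagent: Glucose with 1 mM ATP | Doses: Single 20 µM dose | Incubation: Reaction time 90 min, room temperature, protected from light | Signal: Coupled resazurin fluorescence, excitation 525 nm, emission 613 nm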
# PfG6PD inh – PfG6PD (Plasmodium falciparum) enzyme inhibition; PfGluPho enzyme, NADPH resazurin-diaphorase fluorescence; inhibition, % at 20 µM; hit rate 0.78% among 350,000;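 active = inhibition reaching at least a set limit at 20 µM in the primary screen, cut at about 59% in these data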
# Diaph inh CS – inhibits diaphorase or chemically oxidizes, flagging diaphorase assay artifacts | inhibition, % at 20 µM | AID 1217 | diaphorase resazurin-to-resorufin fluorescence, NADH, 16 min; bacterial (C. kluyveri) enzyme, not human | hit rate 0.69% among 190,000;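 active = primary screen inhibition at 20 µM above a set limit, cut at about 50% in these data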
#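 material = Clostridium kluyveri diaphorase enzyme | amount = 0.14 U/mL diaphorase, enzyme working solution | schedule = incubation 16 min, room temperature | detection = fluorescence of resorufin formed from resazurin, Ex 544/Em 590 nm | benchmarks = positive control minus NADH, DMSO neutral control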
# G6PDH CS – counter-screen for G6PDH assay hits: L. mesenteroides G6PDH inhibition. Purified L. mesenteroides G6PDH, diaphorase/resazurin coupled fluorescence, 45 min. AID 1020. hit rate 0.12% among 200,000. inhibition, % at 5 µM; in the data active = inhibition above about 50%
# PfGluPho conf – confirmation of Plasmodium falciparum G6PD inhibitors; inhibition, % at 20 µM; recombinant PfGluPho, NADPH-diaphorase-resazurin fluorescence; shares compounds with PfG6PD inh; hit rate 34% among 2,400;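 active = inhibition of at least 50% at 20 µM in any single replicate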
# Diaph ctr 10uM – diaphorase inhibition or oxidation at 10 uM NADPH. shares compounds with PfG6PD inh. diaphorase-coupled resazurin reduction, fluorescence, NADPH 10 uM. inhibition, % at 20 µM. hit rate 39% among 820;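 active = average inhibition reaching 50% or more with the compound at 20 µM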;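 also: resorufin red fluorescence formed as diaphorase reduces resazurin using NADPH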
# Diaphorase 30uM – inhibits diaphorase or oxidizes, flagging false PfG6PD hits; shares compounds with PfG6PD inh; Diaphorase/resazurin coupled assay, resorufin fluorescence, 30 uM NADPH; inhibition, % at 20 µM; hit rate 29% among 820;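 active = inhibition averaging 50% or more, tested at 20 µM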
# Hits are given with their value; – = inactive; · = no result shown.
SMILES,Diaph act CS,HKDC1 inh,PfG6PD inh,Diaph inh CS,G6PDH CS,PfGluPho conf,Diaph ctr 10uM,Diaphorase 30uM
Cc1ccc2nc(C)cc(C(=O)N/N=C/c3ccncc3)c2c1,·,–,–,·,·,·,·,·
O=C(C[C@H]1C[C@H](C(=O)N2CCCCC2)[C@@]2(CCc3ccccc3)c3[nH]c4cc(-c5ccco5)ccc4c3CCN2C1=O)NCc1cccc(C(F)(F)F)c1,·,–,–,·,·,·,·,·
CC(Oc1ccc(Cl)cc1)C(=O)NCC1CCCO1 (stereo unspecified),·,–,–,·,·,·,·,·
COc1cc(/C=N/N2CCN(Cc3ccc(C)cc3)CC2)cc(OC)c1O,·,–,78.6,·,·,–,·,·
CC(=O)NCc1ccc(-c2csc(-c3cccs3)n2)cc1,·,–,–,·,·,·,·,·
O=C(COc1ccc(C(=S)N2CCCC2)cc1)Nc1ccccc1C(F)(F)F,·,–,–,·,·,·,·,·
COC(=O)c1c(NS(=O)(=O)c2ccccc2)csc1C,·,–,90.7,·,·,78.0,71.7,55.8
CCc1ccccc1N1CSC2=C(C#N)C(c3cc(OC)c(OC)cc3OC)CC(=O)N2C1 (stereo unspecified),–,–,67,50,–,–,·,·
CCC(C(=O)OC)n1cnc2c(nnn2-c2ccc(C)cc2)c1=O (stereo unspecified),·,–,–,·,·,·,·,·
NS(=O)(=O)c1ccc(CCNC(=O)C(=O)NCC2OCCN2S(=O)(=O)c2ccc(Cl)cc2)cc1 (stereo unspecified),·,–,–,·,·,·,·,·
Clc1ccc(-c2cn3cc(Cl)ccc3n2)cc1,·,–,72.2,·,·,–,·,·
COc1ccc(O)c(/C=c2/sc3nc4cc(C)c(C)cc4n3c2=O)c1,–,–,68,–,–,–,·,·
COC(=O)c1ccc(NC(=O)N(c2ccccc2)c2ccccc2)cc1,·,–,–,·,·,·,·,·
O=C(Cn1nc(C(F)F)cc1C(F)F)NNC(=S)Nc1ccc(F)cc1,–,–,–,–,–,·,·,·
Nc1ccc2c(c1)C(=O)C(=O)c1ccccc1-2,–,–,108,–,58,89,77,90
O=C(CC(=O)Nc1cccc(Cl)c1)N/N=C\c1ccccc1,–,–,84.2,–,–,–,·,·
COc1ccccc1-c1nc(C(=O)NCC2CCCO2)cc2c1[nH]c1ccccc12 (stereo unspecified),·,–,64,·,·,–,·,·
O=C(N/N=C/c1cccc([N+](=O)[O-])c1)c1ccccc1-n1cccc1,–,–,63.3,–,–,–,·,·
C/C(=N\Nc1cccc([N+](=O)[O-])c1)c1cc(F)ccc1O,·,–,84,·,·,–,·,·
CC(C)NOC(=O)c1ccc(Cl)cc1,–,–,–,–,–,·,·,·
CCOC(=O)CNC(=O)COc1coc(CN2CCN(c3ccccc3F)CC2)cc1=O,·,–,–,·,·,·,·,·
S=C(NCc1ccco1)NCc1ccco1,·,–,79,·,·,–,·,·
Cc1cccc(NC(=O)c2ccc(N(C)C3CCCCC3)c([N+](=O)[O-])c2)n1,–,–,59.8,–,–,–,·,·
S=C(NCc1ccccc1)NCc1ccco1,·,–,–,·,·,·,·,·
Cc1cccc(NC(=O)c2ccc(N3CCOCC3)c([N+](=O)[O-])c2)n1,–,–,69.6,–,–,–,·,·
SMILES,Diaph act CS,HKDC1 inh,PfG6PD inh,Diaph inh CS,G6PDH CS,PfGluPho conf,Diaph ctr 10uM,Diaphorase 30uM
COc1ccc(C(=O)ON=C2C=C(C)C(=O)C(C)=C2)cc1,–,–,76,–,–,52,–,–
Cc1c(NC(=O)c2ccc(-c3cccc([N+](=O)[O-])c3)o2)c(=O)n(-c2ccccc2)n1C,·,–,–,·,–,·,·,·
Cc1cc(=O)[nH]c(N/N=C/c2ccccn2)n1,–,–,–,–,–,·,·,·
CCOC(=O)c1cnc(-c2cccc(OC)c2)[nH]c1=O,–,–,96.4,–,–,78.3,74.8,56.0
S=C(NC1CCCC1)N1CCN(C/C=C/c2ccccc2)CC1,–,–,–,–,–,·,·,·
O=C(c1ccc2c(c1)N(Cc1ccccc1)C(=O)c1ccccc1S2)N1CCCC1,–,–,101.6,–,–,71.6,61.6,62.6
Cc1ccc(NS(=O)(=O)c2ccccc2)c2c1CC(C)(C)O2,–,–,92,–,–,65,54,50
CN1CCc2cccc3c2C1Cc1ccc(O)c(O)c1-3 (stereo unspecified),·,–,64.0,·,·,–,·,·
CC1CCCC(C)N1C(=O)COC(=O)c1c[nH]c2ccccc12 (stereo unspecified),·,–,–,·,·,·,·,·
Cc1ccc(NC(=O)c2cc(N3C(=O)C=CC3=O)ccc2N2CCOCC2)cc1,–,–,80,–,–,96,–,–

# Screens from PubChem BioAssay.
